Assay results: the M2OR odorant receptor database

Experiments:
Settings in all cases: stereoisomer not certain
UniProt L7MU75 = molecular target: T1, UniProt L7MU75
T1 sequence (whole entry): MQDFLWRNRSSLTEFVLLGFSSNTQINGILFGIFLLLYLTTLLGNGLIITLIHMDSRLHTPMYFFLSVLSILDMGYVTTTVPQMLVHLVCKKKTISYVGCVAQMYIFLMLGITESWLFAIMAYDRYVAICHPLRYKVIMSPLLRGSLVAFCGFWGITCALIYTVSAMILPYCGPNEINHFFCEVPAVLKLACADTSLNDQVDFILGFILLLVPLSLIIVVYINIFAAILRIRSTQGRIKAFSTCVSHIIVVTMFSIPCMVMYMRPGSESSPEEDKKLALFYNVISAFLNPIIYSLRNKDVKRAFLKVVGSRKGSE
Method in brief: (§1)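 Each receptor–molecule pair is labelled responsive or non-responsive (inactive) according to whether the original authors judged the measured signal statistically different from baseline. The data were taken from the main text and supplementary material of published papers and checked for typos and inconsistencies. Assay methods differed by source, with transient luciferase assays in mammalian cell lines being common.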

UniProt L7N210 = molecular target: T2, UniProt L7N210
T2 sequence (whole entry): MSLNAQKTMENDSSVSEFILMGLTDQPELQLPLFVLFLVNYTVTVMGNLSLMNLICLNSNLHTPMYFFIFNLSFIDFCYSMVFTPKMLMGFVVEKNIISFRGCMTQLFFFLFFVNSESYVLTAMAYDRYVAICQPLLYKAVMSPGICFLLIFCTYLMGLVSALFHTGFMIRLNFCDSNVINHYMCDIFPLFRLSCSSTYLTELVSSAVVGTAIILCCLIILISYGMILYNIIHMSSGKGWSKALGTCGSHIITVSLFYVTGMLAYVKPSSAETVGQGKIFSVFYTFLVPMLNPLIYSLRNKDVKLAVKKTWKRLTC
Method in brief: as §1

UniProt Q3KPB0 = molecular target: T3, UniProt Q3KPB0
T3 sequence (whole entry): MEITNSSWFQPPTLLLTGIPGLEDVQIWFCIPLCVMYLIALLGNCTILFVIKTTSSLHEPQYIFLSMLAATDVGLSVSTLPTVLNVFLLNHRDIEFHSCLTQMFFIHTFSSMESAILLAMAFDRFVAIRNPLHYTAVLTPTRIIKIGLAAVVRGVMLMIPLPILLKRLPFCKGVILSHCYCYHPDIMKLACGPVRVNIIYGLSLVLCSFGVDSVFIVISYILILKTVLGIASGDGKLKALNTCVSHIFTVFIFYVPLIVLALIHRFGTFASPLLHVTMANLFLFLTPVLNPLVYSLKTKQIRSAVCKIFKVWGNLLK
Method in brief: as §1

UniProt Q3U0P3 = molecular target: T4, UniProt Q3U0P3
T4 sequence (whole entry): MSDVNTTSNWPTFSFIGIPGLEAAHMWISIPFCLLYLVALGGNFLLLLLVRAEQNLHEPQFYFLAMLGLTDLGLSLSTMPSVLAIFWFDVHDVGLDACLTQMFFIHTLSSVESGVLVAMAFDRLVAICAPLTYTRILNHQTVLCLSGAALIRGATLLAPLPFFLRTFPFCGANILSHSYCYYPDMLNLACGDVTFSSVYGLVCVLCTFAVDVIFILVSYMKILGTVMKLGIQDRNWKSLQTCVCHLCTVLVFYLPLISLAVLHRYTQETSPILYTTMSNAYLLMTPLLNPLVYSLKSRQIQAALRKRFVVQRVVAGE
Method in brief: as §1

UniProt Q7TQU8 = molecular target: T5, UniProt Q7TQU8
T5 sequence (whole entry): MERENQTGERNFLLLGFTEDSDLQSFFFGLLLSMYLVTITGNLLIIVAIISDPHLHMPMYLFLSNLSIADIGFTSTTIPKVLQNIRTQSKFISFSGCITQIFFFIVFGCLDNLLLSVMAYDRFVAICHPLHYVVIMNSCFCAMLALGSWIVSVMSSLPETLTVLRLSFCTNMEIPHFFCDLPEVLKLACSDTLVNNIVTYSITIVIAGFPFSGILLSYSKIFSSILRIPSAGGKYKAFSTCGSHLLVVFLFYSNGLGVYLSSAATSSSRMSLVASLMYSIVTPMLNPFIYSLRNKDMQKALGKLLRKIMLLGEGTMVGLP
Method in brief: as §1

UniProt Q7TQV4 = molecular target: T6, UniProt Q7TQV4
T6 sequence (whole entry): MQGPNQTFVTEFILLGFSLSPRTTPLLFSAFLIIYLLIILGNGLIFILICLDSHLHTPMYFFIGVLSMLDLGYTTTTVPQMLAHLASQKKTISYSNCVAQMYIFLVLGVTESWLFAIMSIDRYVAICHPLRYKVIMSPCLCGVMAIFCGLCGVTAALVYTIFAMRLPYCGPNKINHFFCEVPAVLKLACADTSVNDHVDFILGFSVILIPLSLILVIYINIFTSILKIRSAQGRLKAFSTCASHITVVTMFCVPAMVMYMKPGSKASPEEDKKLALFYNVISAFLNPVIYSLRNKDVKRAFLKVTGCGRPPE
Method in brief: as §1

UniProt L7N0P5 = molecular target: T7, UniProt L7N0P5
T7 sequence (whole entry): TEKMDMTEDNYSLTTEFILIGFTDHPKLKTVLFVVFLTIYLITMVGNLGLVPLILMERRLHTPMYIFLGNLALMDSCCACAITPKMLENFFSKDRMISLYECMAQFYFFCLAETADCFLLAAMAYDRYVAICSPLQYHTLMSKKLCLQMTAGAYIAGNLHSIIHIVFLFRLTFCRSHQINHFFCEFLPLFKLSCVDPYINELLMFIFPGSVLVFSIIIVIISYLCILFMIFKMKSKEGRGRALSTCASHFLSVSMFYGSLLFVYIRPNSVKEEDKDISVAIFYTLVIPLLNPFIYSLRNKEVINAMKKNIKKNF
Method in brief: as §1

Measured: odorant receptor agonist call

CCCCC(=O)CC
not listed: UniProt L7N0P5
inactive: all other assays above

c1ccccc1
not listed: UniProt L7N0P5
inactive: all other assays above

CCCCC(=O)O
not listed: UniProt L7N0P5
inactive: all other assays above

OCC=Cc1ccccc1
active: UniProt L7N210
inactive: UniProt L7MU75 | UniProt Q3KPB0 | UniProt Q3U0P3 | UniProt Q7TQU8

C=CCOC(=O)CCCCCC
not listed: UniProt L7N0P5
inactive: all other assays above

CCCCCCCCS
not listed: UniProt L7N0P5
inactive: all other assays above

CC(C)=CCCC(C)CCO (configuration not stated)
not listed: UniProt L7N0P5
inactive: all other assays above

COc1cc(C(=O)O)ccc1O
not listed: UniProt L7N0P5
inactive: all other assays above

CCCCCCCCO
not listed: UniProt L7N0P5
inactive: all other assays above

CCCCC(C)=O
not listed: UniProt L7N0P5
inactive: all other assays above

CCC(=O)O
not listed: UniProt L7N0P5
inactive: all other assays above

O=C(c1ccccc1)c1ccccc1
active: UniProt L7MU75
not listed: UniProt L7N0P5
inactive: all other assays above

Cc1cnc(C)c(C)n1
active: UniProt L7N0P5

COc1nccnc1CC(C)C
active: UniProt L7N0P5

CCCO
inactive: UniProt L7MU75 | UniProt L7N210 | UniProt Q3U0P3 | UniProt Q7TQU8

C=Cc1cnccn1
active: UniProt L7N0P5

O=C(OCc1ccccc1)c1ccccc1O
inactive: UniProt L7MU75 | UniProt L7N210 | UniProt Q3U0P3 | UniProt Q7TQU8
